# Assay results as given in PMC11047177 (ESMO Open, 2024).
# “Also recorded” adds a separate entry of the source.
# Experiments:
# [1] = Plasma PF-06939999 pharmacokinetics, noncompartmental; type: in vivo, human
# Procedure, shortened: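 Test compound given orally on an empty stomach. Part 1 had intensive plasma sampling on cycle 1 day 1 and day 15; part 2 had sparse sampling. Plasma was assayed by a validated method with LLOQ 0.250 ng/ml; values below LLOQ were set to zero for summaries. Noncompartmental analysis was done within a dosing interval. Rac was based on AUCτ. Parameters were summarised by dose, cycle and day as geometric means.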
# [2] = tested on: selected locally advanced or metastatic solid tumors; test: Tumor response by RECIST v1.1; type: in vivo, human; conditions: for Duration of response (DoR): part 1
# [3] = tested on: non-small-cell lung cancer (NSCLC) cells; conditions: in vitro; cited from earlier work
smiles,measurement,setting,value
Cc1ncnc2c1ccn2[C@@H]1C[C@H](Oc2cc(C(F)F)c(F)c3c2CNCC3)[C@@H](O)[C@H]1O [PF-06939999],Dose dependence of exposure (AUCτ and Cmax),[1]; 0.5 mg q.d. to 6 mg b.i.d.,exposure increased with dose; also recorded: increased in a dose-dependent manner
same,Variability of AUCτ,"[1]; RP2D, 6 mg q.d.",38%
same,Variability of Cmax,"[1]; RP2D, 6 mg q.d.",26%
same,Time to steady-state PK,[1]; b.i.d. and q.d. regimens,≤ 15 days
same,Effective half-life,[1]; indicated by Rac after b.i.d. dosing,> 24 h
same,Objective response rate,"[2]; part 1 + part 2, 3/54 patients",6%
same,Stable disease,"[2]; part 1 + part 2, 19 patients, response-assessable population (44 patients)",43.2%
same,Confirmed PRs,"[2]; part 1, 28 patients treated, two patients (HNSCC 2 mg b.i.d., NSCLC 4 mg b.i.d.)",7%
same,Duration of response (DoR),"[2]; confirmed responder with HNSCC, 2 mg b.i.d.",4 months
same,Duration of response (DoR),"[2]; confirmed responder with NSCLC, 4 mg b.i.d.",5 months
same,Progressive disease,"[2]; part 2, 26 patients, 6 mg q.d., 8 patients",31%
same,Disease control,"[2]; part 2, 26 patients, 6 mg q.d., 11 patients",42%
same,Confirmed PR,"[2]; part 2, 26 patients, 6 mg q.d., one patient with NSCLC",4%
same,Anti-proliferative activity,[3],demonstrated anti-proliferative activity
